{"data": "Experimental data of several laboratories", "target": "Casein kinase I isoform alpha-like (CSNK1A1L, Homo sapiens, UniProt Q8N752)", "Sequence (Q8N752 1-337, as in one of the studies)": "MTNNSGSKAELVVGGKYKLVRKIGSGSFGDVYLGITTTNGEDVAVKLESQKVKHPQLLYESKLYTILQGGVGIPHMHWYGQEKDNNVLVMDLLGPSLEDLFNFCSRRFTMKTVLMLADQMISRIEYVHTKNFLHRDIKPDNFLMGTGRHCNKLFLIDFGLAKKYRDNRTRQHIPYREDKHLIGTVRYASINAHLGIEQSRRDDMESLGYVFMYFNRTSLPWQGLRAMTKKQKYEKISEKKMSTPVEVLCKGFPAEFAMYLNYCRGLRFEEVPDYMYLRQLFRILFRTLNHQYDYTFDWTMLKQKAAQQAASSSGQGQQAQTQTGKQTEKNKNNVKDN", "note": "Compare with care: the assays were run in different laboratories."}
{"SMILES": "Cc1nccc(COC(=O)N2C[C@@H]3[C@@H](CNC(=O)c4ccc5[nH]nnc5c4)[C@@H]3C2)n1", "assay": "cell-free assay, competition with immobilised ligand", "setting": "1 µM", "remaining binding [%]": 100}
{"SMILES": "O=C(NCCCN1CCOCC1)c1ccc(Nc2nccc(-c3cc4ccccc4s3)n2)cc1", "assay": "binding, competition with immobilised ligand", "setting": "1 µM", "remaining binding [%]": 91}
{"SMILES": "F[C@@H]1CCN(c2nccc(-c3cnn4ncccc34)n2)C1", "assay": "binding", "setting": "1 µM", "remaining binding [%]": 100}
{"SMILES": "Nc1ncc2c(n1)-c1c([nH]c3ccc(C#CC4CC4)cc13)CCCC2", "assay": "binding, competition with immobilised ligand", "setting": "1 µM", "remaining binding [%]": 99}
{"SMILES": "CC1CCCN1c1nccc(-c2cnn3ncccc23)n1 (stereo not drawn)", "assay": "binding", "setting": "1 µM", "remaining binding [%]": 100}
{"SMILES": "Cc1cnc(Nc2ccc(C(=O)N3CCC(N4CCCC4)CC3)cc2)nc1-c1cc2ccccc2s1", "assay": "binding, competition with immobilised ligand", "setting": "1 µM", "remaining binding [%]": 100}
{"SMILES": "COc1cnc(Nc2cccc(S(N)(=O)=O)c2)nc1N1CCN(c2ccccc2)CC1", "assay": "binding, competition with immobilised ligand", "setting": "1 µM", "remaining binding [%]": 96}
{"SMILES": "O=C(c1ccc(Nc2nccc(-c3cc4ccccc4s3)n2)cc1)N1CCC(N2CCCC2)CC1", "assay": "binding, competition with immobilised ligand", "setting": "1 µM", "remaining binding [%]": 98}
{"SMILES": "CCCOc1ccc([C@@H]2[C@@H](C(=O)O)[C@H](c3ccc4c(c3)OCO4)CN2CC(=O)Nc2c(CC)cccc2CC)cc1", "assay": "cell-free assay, competition with immobilised ligand", "setting": "1 µM", "remaining binding [%]": 94}
{"SMILES": "COc1cnc(Nc2cccc(S(N)(=O)=O)c2)nc1N1CCN(c2ccccc2)C(=O)C1", "assay": "binding, competition with immobilised ligand", "setting": "1 µM", "remaining binding [%]": 100}
{"SMILES": "FC(F)(F)Oc1cccc(-c2cnc3ccc(-c4ccncc4)nn23)c1", "assay": "cell-free assay, competition with immobilised ligand", "setting": "5 µM", "remaining binding [%]": 90}
{"SMILES": "CCC(=N\\O)/C(C)=C/c1ccc(F)cc1", "assay": "cell-free assay, competition with immobilised ligand", "setting": "1 µM", "remaining binding [%]": 78}
{"SMILES": "N[C@H]1CCN(c2nccc(-c3cnn4ncccc34)n2)C1", "assay": "binding", "setting": "1 µM", "remaining binding [%]": 100}
{"SMILES": "Cc1c[nH]c2nccc(Oc3c(F)cc(Nc4cc(Cl)nc(N)n4)cc3F)c12", "assay": "cell-free assay, competition with immobilised ligand", "setting": "0.1 µM", "remaining binding [%]": 89}
{"SMILES": "C[C@H]1CCN(c2nccc(-c3cnn4ncccc34)n2)C1", "assay": "binding", "setting": "1 µM", "remaining binding [%]": 100}
{"SMILES": "N#Cc1ccc(Nc2ccc3[nH]c(=O)[nH]c3c2)c(Cl)c1", "assay": "cell-free assay, competition with immobilised ligand", "setting": "1 µM", "remaining binding [%]": 100}
{"SMILES": "c1cnn2ncc(-c3ccnc(N4CCC45COC5)n3)c2c1", "assay": "binding", "setting": "1 µM", "remaining binding [%]": 68}
{"SMILES": "O=C(NCC1CCOCC1)c1n[nH]cc1NC(=O)c1c(F)cccc1F", "assay": "binding, competition with immobilised ligand", "setting": "1 µM", "remaining binding [%]": 85}
{"SMILES": "C[C@@H](c1ccc(-n2cnc3c(N)ncnc32)cc1)N1CCc2nn(C)c(Cc3ccccc3)c2C1=O", "assay": "binding, competition with immobilised ligand", "setting": "0.1 µM", "remaining binding [%]": 91}
{"SMILES": "CN(c1nccc(-c2cnn3ncccc23)n1)C1CC1", "assay": "binding", "setting": "1 µM", "remaining binding [%]": 100}
{"SMILES": "CC(C)CC(=O)N1CCc2nc(-c3ccc(Br)cc3)nc(N(C)Cc3ccccc3)c2C1", "assay": "cell-free assay, competition with immobilised ligand", "setting": "0.1 µM", "remaining binding [%]": 100}
